# ASAP1 GAP inh: blocks human ASAP1-stimulated Arf1 GTP hydrolysis. Q9ULH1. GDP FP detection. inhibition, % at 16.5 µM. 0.19% of 360,000 active. AID 624377; in the data active = inhibition above about 25%
# Rev-erbA mod: Rev-erb alpha (human) modulation. P20393. Rev-erbα–FITC-DNA binding, fluorescence polarization, 90 min. activity, % at 10 µM. 0.79% of 370,000 active. AID 1259318;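 active = activity above about 14%, limit read from the data; passing the limit was not always enough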
# Target sequence (P20393 whole entry, looked up): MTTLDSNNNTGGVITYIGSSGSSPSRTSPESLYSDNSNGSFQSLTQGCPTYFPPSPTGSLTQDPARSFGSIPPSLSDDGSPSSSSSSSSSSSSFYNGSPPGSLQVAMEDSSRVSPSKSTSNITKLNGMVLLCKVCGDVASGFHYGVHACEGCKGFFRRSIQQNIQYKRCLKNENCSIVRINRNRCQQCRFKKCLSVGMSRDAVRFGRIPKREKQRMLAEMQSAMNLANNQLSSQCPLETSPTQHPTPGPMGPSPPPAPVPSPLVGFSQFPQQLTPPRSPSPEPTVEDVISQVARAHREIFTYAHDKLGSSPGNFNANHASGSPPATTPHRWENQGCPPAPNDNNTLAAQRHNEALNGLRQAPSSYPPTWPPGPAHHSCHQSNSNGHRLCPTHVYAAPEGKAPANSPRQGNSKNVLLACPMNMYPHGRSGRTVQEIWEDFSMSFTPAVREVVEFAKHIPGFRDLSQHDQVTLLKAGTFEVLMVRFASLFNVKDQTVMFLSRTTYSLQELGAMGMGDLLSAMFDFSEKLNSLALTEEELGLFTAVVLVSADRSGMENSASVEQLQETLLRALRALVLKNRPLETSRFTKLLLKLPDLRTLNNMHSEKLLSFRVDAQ
# sPLA2-III inh: Inhibits HGIII-sPLA2 liposome hydrolysis, primary screen; Q9NZ20; QFRET BODIPY PC-A2 liposome hydrolysis, fluorescence; inhibition, % at 12.2 µM; 0.56% of 370,000 active;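 active = inhibition above mean plus 3 SD of compounds lying within the high and low control bounds, cut at about 19% in these data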
# MsrA inh: inhibitors of bovine MsrA. purified bovine MsrA, absorbance read-out. 0.75% of 360,000 active. inhibition, % at 15.5 µM
# MsrA act: activates bovine MsrA enzyme; purified bovine MsrA, absorbance read-out; AID 602163; activation, % at 10.6 µM; 0.3% of 360,000 active; in the data active = activation above about 7.5%
# ARFGAP1 inh: inhibitors of rat ARFGAP1; Q62848; Arfgap1-stimulated ARF1 GTP hydrolysis, GDP FP detection; inhibition, % at 16.5 µM; 0.26% of 360,000 active;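 active = inhibition above a per-plate limit, mean inhibition of low control wells plus 3 SD, cut at about 25% in these data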
#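 Material: rat Arfgap1 GAP domain (His6, aa 1-136), purified enzyme. Also added: human ARF1(Δ1-17)-GTP substrate. Compound dosing: 16.5 µM single point, 1.26% DMSO. Timing: enzyme reaction 120 min at 25 °C after 20 min preincubation. Signal: GDP detection by fluorescence polarization. Read-out basis: percent inhibition of GAP-stimulated GDP formation, scaled between DMSO and no-Arfgap1 medians.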
# ARFGAP1 inh conf: confirmation of rat ARFGAP1 inhibitors | shares compounds with ARFGAP1 inh | ARFGAP1-stimulated ARF1 GTP hydrolysis, GDP tracer FP | inhibition, % at 16.5 µM | 30% of 890 active | AID 651608;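 active = average inhibition over triplicates above the hit cutoff set in the earlier primary screen, cut at about 25% in these data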
# MsrA inh confirm: bovine MsrA inhibition, confirmed; shares compounds with MsrA inh; purified bovine MsrA, absorbance read-out; inhibition, % at 15.5 µM; 41% of 2,300 active; AID 651822;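 note: coupled to thioredoxin reductase with NADPH and selenocystamine and DMSO as substrate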
# Hits are given with their value; – = inactive; · = no result given. Compounds with a hit are over-represented: about 2.7% of the library has one in this group of screens. Cut-off read from the data, not from the text of the source, unless noted: active = inhibition above about 4.5%; inactive = the rest.
SMILES,ASAP1 GAP inh,Rev-erbA mod,sPLA2-III inh,MsrA inh,MsrA act,ARFGAP1 inh,MsrA inh confirm,others
COc1ccc(C(=O)NC(=S)N2C[C@H]3C[C@H](C2)c2cccc(=O)n2C3)cc1,–,–,–,–,–,34,·,ARFGAP1 inh conf=–
O=C1NC(=O)C(Nc2ccc(Cl)c(Cl)c2)C(=O)N1,47,–,–,–,–,–,·,
CCCC(=O)Nc1ccc(N2CCN(CC)CC2)c(Cl)c1,–,–,–,–,–,–,·,
COc1ccc(-[n+]2c(-c3ccccc3)cc(-c3ccc(C)cc3)cc2-c2ccccc2)cc1,–,–,–,–,–,–,·,
Clc1ccc(COC(Cn2ccnc2)c2ccc(Cl)cc2Cl)cc1 (configuration not stated),–,–,–,–,–,–,·,
COc1cccc([C@]2(O)CCCC[C@H]2CN(C)C)c1,·,–,·,·,·,·,·,
FC(F)OC(F)(F)C(F)Cl (configuration not stated),·,–,·,·,·,·,·,
CCOC(=O)c1c(C=O)c2ccccc2n1Cc1ccccc1,–,–,–,4.9,–,–,5.0,
Cc1ccccc1-n1c(O)c(/C=N/Nc2nc3c(c(=O)n(C)c(=O)n3C)n2C)c(=O)[nH]c1=S,–,–,–,–,–,26,·,ARFGAP1 inh conf=–
CC(C)c1ccc(-n2c(O)c(C=NC(CCS(C)=O)C(=O)O)c(=O)[nH]c2=S)cc1 (configuration not stated),–,–,–,5.1,–,–,–,
Oc1ccccc1-c1ccccc1,·,–,·,·,·,·,·,
OC12Oc3ccccc3C=C1N1CCC2CC1 (configuration not stated),–,–,–,–,–,25,·,ARFGAP1 inh conf=–
COc1ccc(/C=C/C(=O)NC(=S)N2C[C@H]3C[C@H](C2)c2cccc(=O)n2C3)cc1,–,–,–,–,–,–,·,
CN(C)c1ccc(/C=C2\C(=O)NC(=O)N(Cc3ccc(F)cc3)C2=O)cc1,–,–,–,4.9,–,–,4.6,
O=C1CN=C(c2ccccc2Cl)c2cc([N+](=O)[O-])ccc2N1,·,–,·,·,·,·,·,
Cc1cc(C)c(-n2c(O)c(/C=N/N3CCCCC3c3cccnc3)c(=O)[nH]c2=O)c(C)c1 (configuration not stated),–,–,–,–,–,–,·,
COc1cc(N2CCOCC2)ccc1/C=C1\C(=O)NC(=O)N(Cc2ccc3c(c2)OCO3)C1=O,–,–,–,6.2,–,–,–,
O=C1c2cccc3cccc(c23)C(=O)N1/N=C/c1c(O)n(-c2ccccc2)c(=O)[nH]c1=O,–,–,–,5.1,–,–,–,
Cn1c(O)c(C=Nc2ccccc2)c(=O)n(C)c1=O,–,–,–,5.1,–,–,4.8,
C/C(=N\NC(=O)c1ccccc1Cl)c1c(O)n(C2CCCCC2)c(=O)[nH]c1=O,–,–,–,–,–,–,·,
CC(C)C(Br)C(=O)NC(N)=O (configuration not stated),·,–,·,·,·,·,·,
CC(=O)[C@H]1CCC2C3CC[C@H]4C[C@H](O)CC[C@]4(C)C3C(=O)C[C@@]21C (some centres not stated),·,–,·,·,·,·,·,
CNC(=S)N1CCN(CCN=Cc2c(O)n(-c3ccc(C)cc3)c(=S)[nH]c2=O)CC1,–,–,–,4.7,–,–,–,
CN(C)c1ccc(/C=C2/C(=O)NC(=O)N(CCc3ccc(F)cc3)C2=O)cc1,–,–,–,–,–,–,·,
O=C(NN=Cc1ccc(N(CCCl)CCCl)cc1)c1cccnc1,–,–,–,5.2,–,–,–,
SMILES,ASAP1 GAP inh,Rev-erbA mod,sPLA2-III inh,MsrA inh,MsrA act,ARFGAP1 inh,MsrA inh confirm,others
Cc1cccc(-n2c(O)c(C=NCCN3CCNCC3)c(=O)[nH]c2=S)c1,–,–,–,–,–,–,·,
CCCC(=O)NC1=C(N2CC2)C(=O)C(NC(=O)CCC)=C(N2CC2)C1=O,–,–,–,4.7,–,–,–,
C[C@]12CC[C@H](OC3OC(O)C(O)C(O)C3O)C=C1CCC1C2CC[C@]2(C)[C@@H](c3ccc(=O)oc3)CC[C@]12O (some centres not stated),·,–,·,·,·,·,·,
CC(=O)c1ccc2c(c1)C1C(Cl)C(Sc3ccccc3[N+](=O)[O-])CC1C(c1ccccc1[N+](=O)[O-])N2 (configuration not stated),–,–,–,5.5,–,–,–,
O=C1NC(=O)C(=Cc2ccc(N3CCOCC3)cc2)C(=O)N1,–,–,–,6.0,–,–,–,
N#CCCn1cc(C(=O)Nc2ccccc2Br)c(-c2ccc([N+](=O)[O-])cc2)n1,–,–,–,47,–,–,–,
CC1(C)C(C=C(Cl)Cl)C1C(=O)OC(C#N)c1cccc(Oc2ccccc2)c1 (configuration not stated),·,–,·,·,·,·,·,
CCN1C[C@@]2(COC)C3[C@@H](OC)[C@H]4[C@@H]1[C@]3(C(OC)C[C@H]2O)C1C[C@@]2(O)[C@H](OC(=O)c3ccccc3)C1[C@]4(OC(C)=O)[C@@H](O)[C@@H]2OC (some centres not stated),·,–,·,·,·,·,·,
Cc1ccccc1[N+](=O)[O-],–,–,–,–,–,–,·,
C/C(=N\NC(=O)c1ccccc1O)c1c(O)n(C2CCCCC2)c(=O)[nH]c1=O,–,–,–,5.0,–,–,6.7,
CN1C2C[C@H](OC(=O)[C@H](CO)c3ccccc3)CC1[C@@H](O)C2 (some centres not stated),·,–,·,·,·,·,·,
COc1cc2c(cc1O)CC1c3c(cc(O)c(OC)c3-2)CCN1C (configuration not stated),–,–,–,9.7,–,–,9.5,
Cn1cc(C2=C(c3cn(C4CCN(Cc5ccccn5)CC4)c4ccccc34)C(=O)NC2=O)c2ccccc21,·,–,·,·,·,·,·,
COc1ccc(-c2cc(-c3ccccc3)[n+](C)c(-c3ccccc3)c2)cc1,–,–,–,4.8,–,–,·,
CC(C)n1c(O)c(C=NCc2cccnc2)c(=O)[nH]c1=S,–,–,–,4.9,–,–,5.2,
Cc1ccc(C)c(Cn2c(C(=O)O)c(C=O)c3ccccc32)c1,–,–,–,–,–,–,·,
CN(C)c1ccc(C(=O)c2ccc(N(C)C)cc2)cc1,–,–,–,5.0,–,–,–,
CC(=O)c1ccc2c(c1)C1C(Cl)C(Sc3ccccc3[N+](=O)[O-])CC1C(c1ccccc1)N2 (configuration not stated),–,–,–,–,–,–,·,
C=CCn1c(O)c(/C=N/N2CCCCC2c2cccnc2)c(=O)[nH]c1=S (configuration not stated),–,–,–,5.8,–,–,–,
CC(C)(C)c1ccc(O)cc1,·,–,·,·,·,·,·,
COc1cc(N2CCOCC2)ccc1/C=C1\C(=O)NC(=O)N(Cc2cccs2)C1=O,–,–,–,6.4,–,–,–,
CC[C@H]1C2CC3[C@@H]4N(C)c5ccccc5[C@]45C[C@@H](C2C5O)N3[C@@H]1O (some centres not stated),·,–,·,·,·,·,·,
Cc1cc(N(CCCl)CCCl)ccc1/C=N/NC(=O)c1ccco1,–,–,–,4.8,–,–,–,
